ChEMBL document CHEMBL1138849, “5-substituted tetrazoles as bioisosteres of carboxylic acids. Bioisosterism and mechanistic studies on glutathione reductase inhibitors as antimalarials” (J Med Chem, 2004)
Calls of active or inactive are those of the source. The rule behind the calls is not given here.

How the values were obtained:
[1] = biological target: Glutathione reductase (Plasmodium falciparum 3D7) (UniProt O15770); experiment: Catalysis constant against Plasmodium falciparum glutathione reductase
How it was run: (§1)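 Recombinant human or P. falciparum GR run as a quinone reductase without GSSG. Mix: 100 mM phosphate pH 7.0, 200 mM KCl, 100 μM NADPH, 1% DMSO, enzyme, and naphthoquinone at 10 levels from 10 to 400 μM. NADPH oxidation read at 340 nm (ε 6.22 mM⁻¹ cm⁻¹). Steady-state rates fitted to Michaelis–Menten by nonlinear regression to give Km and Vmax; kcat and kcat/Km calculated.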

[2] = biological target: T1, Glutathione reductase, mitochondrial (Homo sapiens) (UniProt P00390); experiment: Catalysis constant against human glutathione reductase; how it was run: as §1
T1 sequence (whole entry): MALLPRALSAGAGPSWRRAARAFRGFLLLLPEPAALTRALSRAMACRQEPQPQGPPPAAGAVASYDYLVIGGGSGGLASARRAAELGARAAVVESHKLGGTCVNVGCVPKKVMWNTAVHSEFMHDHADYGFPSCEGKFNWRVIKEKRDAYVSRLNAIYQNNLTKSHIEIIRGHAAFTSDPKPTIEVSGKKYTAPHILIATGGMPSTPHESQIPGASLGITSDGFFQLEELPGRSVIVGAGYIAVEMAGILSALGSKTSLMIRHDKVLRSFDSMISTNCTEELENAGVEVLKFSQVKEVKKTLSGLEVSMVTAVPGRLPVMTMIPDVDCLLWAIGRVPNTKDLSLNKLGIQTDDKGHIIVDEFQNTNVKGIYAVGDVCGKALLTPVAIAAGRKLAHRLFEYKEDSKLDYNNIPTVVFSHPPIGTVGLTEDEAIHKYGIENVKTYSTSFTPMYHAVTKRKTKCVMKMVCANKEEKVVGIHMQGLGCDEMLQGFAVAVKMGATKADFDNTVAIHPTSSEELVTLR

[3] = biological target: T1, Glutathione reductase, mitochondrial (Homo sapiens); experiment: Ratio of Catalysis constant Michaelis-Menten constant of human glutathione reductase; how it was run: as §1
[4] = biological target: Glutathione reductase (Plasmodium falciparum 3D7) (UniProt O15770); experiment: Ratio of Catalysis constant Michaelis-Menten constant of Plasmodium falciparum glutathione reductase; how it was run: as §1
[5] = test system: MRC5; experiment: Cytotoxicity against human diploid embryonic lung cell line hMRC-5 was observed at conc. upto 32 uM; (No cytotoxicity); format: functional, cell-based

Sequence of Glutathione reductase (Plasmodium falciparum 3D7) (O15770 whole entry): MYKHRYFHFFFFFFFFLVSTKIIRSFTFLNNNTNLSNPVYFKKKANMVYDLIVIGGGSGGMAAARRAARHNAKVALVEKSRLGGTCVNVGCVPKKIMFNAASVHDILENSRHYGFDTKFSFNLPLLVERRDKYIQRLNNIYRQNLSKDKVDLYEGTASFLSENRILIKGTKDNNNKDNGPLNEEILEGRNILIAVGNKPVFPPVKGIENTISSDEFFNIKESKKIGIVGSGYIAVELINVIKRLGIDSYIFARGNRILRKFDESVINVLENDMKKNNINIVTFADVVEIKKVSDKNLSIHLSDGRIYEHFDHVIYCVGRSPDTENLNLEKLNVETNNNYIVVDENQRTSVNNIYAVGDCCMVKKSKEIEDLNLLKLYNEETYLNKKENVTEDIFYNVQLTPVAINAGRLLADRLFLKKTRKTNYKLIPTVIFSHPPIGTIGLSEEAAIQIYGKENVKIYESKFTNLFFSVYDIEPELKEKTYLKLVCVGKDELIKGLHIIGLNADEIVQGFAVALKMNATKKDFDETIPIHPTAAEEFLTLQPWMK

| SMILES | Cytotoxicity [5] | also measured |
| --- | --- | --- |
| CC1=CC(=O)c2ccccc2C1=O |  | K cat [1]: 0.16 s⁻¹; K cat [2]: 0.16 s⁻¹; K cat/Km [3]: 5330 M⁻¹ s⁻¹; K cat/Km [4]: 1990 M⁻¹ s⁻¹ |
| CC1=C(CCCCCC(=O)NCCC#N)C(=O)c2ccccc2C1=O | inactive |  |
| CC1=C(CCCCCC(=O)O)C(=O)c2ccccc2C1=O | inactive |  |
| CC1=C(CCCCc2nnnn2CCC#N)C(=O)c2ccccc2C1=O | inactive |  |
| CC1=C(CCCCCc2nnnn2CCC#N)C(=O)c2ccccc2C1=O | inactive |  |
| CC1=C(CCCCCC(=O)OCCN(C)C)C(=O)c2ccccc2C1=O | inactive |  |
| CC1=C(CCCCC(=O)O)C(=O)c2ccccc2C1=O | inactive |  |
| CC1=C(CCCCC(=O)NCCC#N)C(=O)c2ccccc2C1=O | inactive |  |
| CC1=C(CCCC(=O)NCCC#N)C(=O)c2ccccc2C1=O | inactive |  |
| CC1=C(CCCc2nnnn2CCC#N)C(=O)c2ccccc2C1=O | inactive |  |
